The target in series [1] is T1, 17-beta-hydroxysteroid dehydrogenase type 3 (Homo sapiens, UniProt P37058).
T1 sequence (P37058 whole entry): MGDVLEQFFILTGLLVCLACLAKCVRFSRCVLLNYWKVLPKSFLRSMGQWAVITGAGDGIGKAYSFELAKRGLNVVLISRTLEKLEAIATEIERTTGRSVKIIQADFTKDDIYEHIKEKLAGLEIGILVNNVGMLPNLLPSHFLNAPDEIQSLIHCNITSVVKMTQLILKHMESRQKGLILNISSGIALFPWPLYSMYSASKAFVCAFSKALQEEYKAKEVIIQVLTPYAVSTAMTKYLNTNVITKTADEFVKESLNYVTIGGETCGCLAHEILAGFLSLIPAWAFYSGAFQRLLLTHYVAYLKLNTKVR
The experiment in a line: Inhibition of 17-beta-HSD3 (unknown origin) expressed in human LNCaP cells using [14C]-4-androstene-3,17-dione as substrate assessed as reduction of [14C]-testosterone level after 1 hr by TLC method.

In series [2] the target is T2, Androgen receptor (Homo sapiens, UniProt P10275).
T2 sequence (P10275 whole entry): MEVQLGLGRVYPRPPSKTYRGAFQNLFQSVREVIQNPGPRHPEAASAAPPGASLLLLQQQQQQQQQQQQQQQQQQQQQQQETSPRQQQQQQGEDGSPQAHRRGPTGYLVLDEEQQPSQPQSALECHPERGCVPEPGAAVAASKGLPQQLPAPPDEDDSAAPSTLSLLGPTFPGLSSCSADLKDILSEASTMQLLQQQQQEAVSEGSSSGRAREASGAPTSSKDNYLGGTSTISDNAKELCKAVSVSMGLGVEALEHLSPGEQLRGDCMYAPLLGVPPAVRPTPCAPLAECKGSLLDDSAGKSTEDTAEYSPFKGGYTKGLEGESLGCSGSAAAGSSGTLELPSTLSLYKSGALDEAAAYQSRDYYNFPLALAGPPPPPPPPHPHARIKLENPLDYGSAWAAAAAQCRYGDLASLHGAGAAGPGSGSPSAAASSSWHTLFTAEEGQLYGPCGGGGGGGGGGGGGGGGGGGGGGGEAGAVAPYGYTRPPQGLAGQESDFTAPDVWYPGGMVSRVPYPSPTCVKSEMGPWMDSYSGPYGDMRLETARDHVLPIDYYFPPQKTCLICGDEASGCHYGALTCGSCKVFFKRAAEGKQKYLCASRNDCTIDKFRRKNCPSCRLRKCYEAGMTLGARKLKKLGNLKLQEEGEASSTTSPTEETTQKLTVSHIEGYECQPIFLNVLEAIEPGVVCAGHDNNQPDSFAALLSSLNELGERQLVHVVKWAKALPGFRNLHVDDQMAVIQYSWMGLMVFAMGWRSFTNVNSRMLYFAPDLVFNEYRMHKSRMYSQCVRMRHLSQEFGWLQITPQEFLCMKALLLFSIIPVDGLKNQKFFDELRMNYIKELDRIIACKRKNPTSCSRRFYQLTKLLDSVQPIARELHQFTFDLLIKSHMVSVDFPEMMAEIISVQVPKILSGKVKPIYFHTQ
The experiment in a line: Androgenic activity at AR in human LAPC4 cells assessed as cell growth at 0.1 uM after 3 days by MTS method relative to control. In kind it is cell-based. The following applies: 72 h. The procedure, abridged: (§1)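 LAPC-4 (AR+) cells, cultured in RPMI-1640 with FBS, L-glutamine and insulin, were switched to medium with 5% dextran-coated charcoal treated FBS. 10,000 cells/well, triplicate, were pre-incubated 24 h at 37 °C, then given compound diluted from DMSO stock for 3 days; vehicle DMSO controls. Growth read by MTS, expressed as % proliferation minus basal 100%.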

Series [3] has as its target T2, Androgen receptor. The experiment in a line: Androgenic activity at AR in human LAPC4 cells assessed as cell growth at 0.5 uM after 3 days by MTS method relative to control. Particulars: 72 h. In kind it is cell-based. A digest of the protocol:
as §1

Series [4] concerns the target T2, Androgen receptor. The experiment in a line: Androgenic activity at AR in human LAPC4 cells assessed as cell growth at 1 uM after 3 days by MTS method relative to control. The class given is cell-based. The following applies: 72 h. The procedure, abridged:
as §1

Series [5] is described as follows: Metabolic stability in human liver microsomes assessed as parent compound remaining at 10 uM after 1 hr by HPLC-MS analysis. In kind it is ADME, microsome. Particulars: read-out: Stability. A digest of the protocol: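 Human liver microsomes (40 μg) were incubated with 10 μM substrate for 1 h at 37 °C, with or without 10 mM NADPH, in 50 mM Tris plus 10 mM MgCl₂. MeOH-quenched, centrifuged supernatants from 2 assays pooled for HPLC-MS with UV at 190 nm. % remaining = AUC with NADPH / AUC without NADPH × 100; mean of 4 independent experiments.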

Series [6] deals with T3, 17-beta-hydroxysteroid dehydrogenase type 3 (Homo sapiens) (UniProt P37058).
T3 sequence (whole entry): T1 sequence (P37058 whole entry)
The experiment in a line: Inhibition of 17-beta-HSD3 (unknown origin) expressed in human LNCaP cells using [14C]-4-androstene-3,17-dione as substrate assessed as reduction of [14C]-testosterone level at 0.1 to 1 uM after 1 hr by TLC method. The class given is cell-based. A digest of the protocol: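 LNCaP cells stably transfected with 17β-HSD3, grown in RPMI-1640 with 10% FBS and hygromycin; hygromycin omitted for assay. 10,000 cells/well plated, incubated 2 days, then 15 nM [14C]-4-androstene-3,17-dione added with inhibitor in DMSO (final 0.05%).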

The source made the active and inactive calls. The calls are words filed in the database; no cut-off is given here.

On to `C[C@@H]1CN(S(=O)(=O)c2ccccc2C(F)(F)F)[C@@H](C)CN1C[C@]1(O)CC[C@@]2(C)[C@H](CC[C@@H]3[C@@H]2CC[C@@]2(C)C(=O)CC[C@@H]32)C1`, for which the IC50 in series [1] was 0.15 µM. Further, the figures for the Activity at Androgen receptor [2], on Androgen receptor [3] and on Androgen receptor [4] were 87.2%, 72.3% and 28.2%, respectively. Moreover, the remaining at 1 h, 10 µM in series [5] was found to be 16.6%.

On to `C[C@]12CC[C@H](O)C[C@H]1CC[C@@H]1[C@@H]2CC[C@@]2(C)C(=O)CC[C@@H]12`, for which, in series [6], the inhibition result is “inactive”.

For the compound `C[C@@H]1CN(S(=O)(=O)c2ccccc2C(F)(F)F)[C@@H](C)CN1C[C@@]1(O)CC[C@@]2(C)[C@@H](CC[C@@H]3[C@@H]2CC[C@@]2(C)C(=O)CC[C@@H]32)C1`, the IC50 in series [1] is 1.09 µM. Moreover, the Activity at Androgen receptor [2] is 76.3%; on Androgen receptor [3] it was 61.6%; on Androgen receptor [4], 51%. Further, in series [5], the remaining at 1 h, 10 µM amounted to 29.4%.

For the compound `C[C@]12CC[C@@H](O)C[C@@H]1CC[C@@H]1[C@@H]2CC[C@@]2(C)C(=O)CC[C@@H]12`, the inhibition entry in series [6] was “inactive”.

On to `C[C@@H]1CN(S(=O)(=O)c2ccccc2C(F)(F)F)[C@@H](C)CN1C` (relative stereo), for which the inhibition result in series [6] was “inactive”.

Turning to `C[C@@H]1CN(S(=O)(=O)c2ccccc2C(F)(F)F)[C@@H](C)CN1C[C@@]1(O)CC[C@@]2(C)[C@@H](CC[C@@H]3[C@@H]2CC[C@]2(C)C(=O)CC[C@@H]32)C1`, the IC50 in series [1] turned out to be 0.11 µM. For the same compound, the Activity on Androgen receptor [2] was found to be 96%; on Androgen receptor [3], 48%; on Androgen receptor [4], 33%.

These data come from ChEMBL document CHEMBL4004871, “Impact of androstane A- and D-ring inversion on 17β-hydroxysteroid dehydrogenase type 3 inhibitory activity, androgenic effect and metabolic stability” (Bioorg Med Chem, 2017).
